APJ ag – agonists of human APJ apelin receptor. P35414. CHO-K1 APJ PathHunter beta-arrestin, luminescence; 0% DMSO wells, 100% apelin. activation, % at 20 µM. hit rate 0.11% among 330,000. AID 2520;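 active = activation more than six SD over the plate average, tested at 20 µM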
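Incubation: overnight seeding, 90 min compound at 25 °C, 1 h detection; test system: PathHunter CHO-K1 APJ (AGTRL-1) beta-arrestin reporter cells; amount: 1000 cells/well; doses: one dose, 20 µM compound, 1% DMSO; measured by: beta-gal luminescence; measure: agonist-driven arrestin binding to APJ; benchmarks: negative DMSO alone, positive Apelin-13 at 10 nM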
EBI2 block – EBI2 (human) antagonism | hit rate 0.81% among 360,000 | inhibition, % at 5 µM | EBI2 beta-arrestin recruitment, luminescence, 7a,25-OHC stimulated; in the data active = inhibition above about 38%;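 also: enzyme fragment complementation signal reports receptor beta-arrestin coupling in cells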
CCR6 antag – CCR6 (human) receptor antagonism | P51684 | CHO-K1 CCR6 PathHunter beta-arrestin, luminescence, CCL20-stimulated | inhibition, % at 20 µM | hit rate 0.49% among 340,000 | AID 493098;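 active = compounds whose inhibition of the agonist-driven luminescence signal at 20 µM reaches about 50%, limit read from the data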;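 also: cells stimulated with CCL20 at 14 nM final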
APJ antag – antagonists of human APJ apelin receptor; hit rate 0.32% among 330,000; AID 2521; inhibition, % at 20 µM; CHO-K1 APJ beta-arrestin complementation, luminescence; P35414;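 active = inhibition above about 40% at 20 µM, limit read from the data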;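 also: cells challenged with 10 nM apelin-13 agonist together with compound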
CXCR6 inh – blocks human CXCR6 beta-arrestin recruitment; O00574; CHO-K1 PathHunter CXCR6 beta-arrestin, luminescence; inhibition, % at 20 µM; hit rate 0.36% among 360,000; in the data active = inhibition above about 34%, passing the limit was not always enough;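 also: antagonist mode with CXCL16 agonist at 10 nM final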
Target sequence (O00574 whole entry, looked up): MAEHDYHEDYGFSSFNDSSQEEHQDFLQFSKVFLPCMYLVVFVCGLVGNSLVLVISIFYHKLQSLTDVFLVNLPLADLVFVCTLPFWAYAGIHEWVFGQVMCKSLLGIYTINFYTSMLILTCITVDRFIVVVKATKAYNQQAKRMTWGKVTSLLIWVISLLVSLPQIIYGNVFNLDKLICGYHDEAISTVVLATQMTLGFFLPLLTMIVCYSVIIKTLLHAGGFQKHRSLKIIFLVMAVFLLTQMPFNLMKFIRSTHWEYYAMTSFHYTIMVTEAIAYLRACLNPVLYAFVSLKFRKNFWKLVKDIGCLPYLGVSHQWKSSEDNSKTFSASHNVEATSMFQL
EBI2 antag conf – EBI2 (human) antagonism, single concentration confirmation; shares compounds with EBI2 block; inhibition, % at 5 µM; EBI2 beta-arrestin luminescence, 7a,25-OHC antagonism; hit rate 29% among 2,400;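 active = inhibition of at least 50%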
EBI2 agonist – EBI2 agonism counter-screen; shares compounds with EBI2 block; EBI2-expressing cells, agonist mode, luminescence, 60 min; 0% vehicle, 100% 7α,25-dihydroxycholesterol control; activation, % at 5 µM; 2,400 tested, under 10 active; AID 652000;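 active = activation of at least 50%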
bGal cs – counter-screen for EBI2 antagonists: E. coli beta-galactosidase inhibition; shares compounds with EBI2 block; hit rate 1% among 2,400; inhibition, % at 5 µM; purified beta-galactosidase, luminescent Galacton Star, 15 min; AID 652176;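 active = replicate-average signal at least 3 plate SD below neutral wells, shown as high inhibition, flagging enzyme-inhibiting false positives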;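 also: higher means stronger loss of beta-gal luminescence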
A number is an active result; - = inactive; . = no result shown. Sampled rows, rich in hits. Any-hit rate of the full collection: about 1.5%.

SMILES	APJ ag	EBI2 block	CCR6 antag	APJ antag	CXCR6 inh	EBI2 antag conf	EBI2 agonist	bGal cs
COc1ccc(OCC(O)CNc2ccc(Br)cc2)cc1 (stereo not drawn)	-	75.5	-	-	-	51.8	-	-
C[C@H]1CN(CCc2ccccc2)C(=O)[C@@H]1CC(=O)Nc1ccc(Br)cc1	.	-	.	.	-	.	.	.
COc1ccc(-c2cc(C(=O)N3CCN(C(c4ccccc4)c4ccccc4)CC3)no2)cc1	-	91	-	-	-	76	-	-
C(=C\c1ccccc1)/CN1CCN(C(c2cccc3ccccc23)c2nnnn2-c2ccc3c(c2)OCCO3)CC1 (stereo not drawn)	.	55	.	.	-	-	-	-
CCOC(=O)c1cnn(-c2nc(-c3ccc(F)cc3)cs2)c1C(F)(F)F	-	53	-	-	-	56	-	-
O=C(N/N=C1/CCc2ccccc21)C1CC1	-	-	-	-	-	.	.	.
CC(=O)c1ccc(S(=O)(=O)N2CCN(C(=O)CSc3ccc(C)c(C)c3)CC2)cc1	-	70	-	-	-	-	-	-
Cc1ccc(Cn2c(=O)n(Cc3ccco3)c(=O)c3ccccc32)cc1	-	69.0	-	-	-	-	-	-
C[C@H](NC(=O)OCc1ccccc1)C(=O)N[C@@H](Cc1c[nH]c2ccccc12)C(=O)O	-	-	-	-	-	.	.	.
O=C(c1ccc(Br)s1)N1CCN(C/C=C/c2ccccc2)CC1	-	43	-	-	-	-	-	-
CCc1ccc(OCC(O)CN2CCC(CN3C(=O)c4cccc5cccc(c45)C3=O)CC2)cc1 (stereo not drawn)	-	60	-	-	-	-	-	-
COc1ccc(/C=C/C(=O)N2CCC(c3ccccc3)C2)cc1 (stereo not drawn)	-	70	-	-	-	55	-	-
Cc1cc(Cl)c2oc(C(=O)N3CCN(c4cnccn4)CC3)c(C)c2c1	.	54	.	.	-	-	-	-
CCOC(=O)c1c(NC(=O)COc2cccc3c2CCN(C)C3=O)sc2c1CCC2	-	51	-	-	-	-	-	-
O=C(OCC(=O)c1ccccc1Br)c1ccccn1	-	-	-	-	-	.	.	.
CCOc1ccc(/C=C2/SC(=S)N(C(C(=O)O)c3ccccc3)C2=O)cc1OCC (stereo not drawn)	.	-	-	.	-	.	.	.
C=C(C)COc1ccc(-c2nc(N)nc(C)c2Oc2ccccc2OC)c(O)c1	-	-	-	-	-	.	.	.
Cc1c(NC(=O)/C(C#N)=C/c2c(Oc3ccccc3)nc3ccccn3c2=O)c(=O)n(-c2ccccc2)n1C	-	-	-	-	-	.	.	.
O=C(N/N=C/c1cccc(OCc2ccccc2)c1)c1ccc(Br)cc1	-	36	-	-	-	-	-	-
CCn1cc(C(=O)NN)c(=O)c2cc(F)c(NC3CCCCC3)cc21	-	91	-	-	-	62	-	-
O=c1ccn([C@@H]2O[C@H](COS(=O)(=O)O)[C@@H](O)[C@H]2O)c(=O)[nH]1	-	-	-	-	-	.	.	.
O=C(OCc1ccccc1)N1CCN(C(c2ccnc3ccccc23)c2nnnn2-c2ccc3c(c2)OCCO3)CC1 (stereo not drawn)	.	60	.	.	-	-	-	-
CCCC(=O)c1ccc(N2CCN(C(=O)c3ccc(Br)cc3)CC2)c(F)c1	-	70.7	-	-	-	-	-	-
CCCCNC(=O)c1sc(=S)n2c1[nH]c(=O)c1ccccc12	-	-	-	-	-	.	.	.
O=C(CSc1ccc(Cl)cc1)N1CCN(c2ccc([N+](=O)[O-])cc2Cl)CC1	-	84	-	-	-	-	-	-
Cc1ccc(CNC(=O)/C(C#N)=C/c2ccc(C)s2)cc1	-	51	-	-	-	-	-	-
Cc1ccc(-c2csc(N3C(=N)SCC3=O)n2)cc1	-	.	-	-	.	.	.	.
Cc1ccc(S(=O)(=O)N2CCCN(Cc3nc4ccccc4c(=O)[nH]3)CC2)cc1	-	-	-	-	-	.	.	.

Assay outcomes deposited in PubChem by Sanford-Burnham Center for Chemical Genomics.
